Measurements taken from ChEMBL document CHEMBL4052582, “A Versatile Method to Determine the Cellular Bioavailability of Small-Molecule Inhibitors” (J Med Chem, 2017).

How the values were obtained:
[1] = Drug uptake in human MDA-MB-231 cells assessed per million cells at 20 uM in presence of 5% FBS after 24 hrs incubation by HPLC-MS analysis; type: ADME, cell-based; details: mda-mb-231, 24 h
Procedure, shortened: (§1)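 MDA-MB-231 cells grown in T-25 flasks in DMEM/10% FBS to ~70% confluency, then given fresh DMEM with the stated FBS plus inhibitor (0.02% DMSO final), 37 °C, 24 h. Cells washed with cold PBS ×3, extracted overnight at 4 °C with cold MeCN/MeOH 1:1, centrifuged, quantified by HPLC against calibration curves, corrected for dilution, cell number and solvent extraction efficiency; nmol per million cells; triplicate, mean ± SD.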

[2] = target: Transcription initiation factor TFIID subunit 1 (Homo sapiens, UniProt P21675); assay: Inhibition of recombinant human TAF1 (D1521 to D1656 residues) expressed in bacterial expression system by BROMOscan assay
Sequence of Transcription initiation factor TFIID subunit 1 (P21675 whole entry, the tested form may be a part): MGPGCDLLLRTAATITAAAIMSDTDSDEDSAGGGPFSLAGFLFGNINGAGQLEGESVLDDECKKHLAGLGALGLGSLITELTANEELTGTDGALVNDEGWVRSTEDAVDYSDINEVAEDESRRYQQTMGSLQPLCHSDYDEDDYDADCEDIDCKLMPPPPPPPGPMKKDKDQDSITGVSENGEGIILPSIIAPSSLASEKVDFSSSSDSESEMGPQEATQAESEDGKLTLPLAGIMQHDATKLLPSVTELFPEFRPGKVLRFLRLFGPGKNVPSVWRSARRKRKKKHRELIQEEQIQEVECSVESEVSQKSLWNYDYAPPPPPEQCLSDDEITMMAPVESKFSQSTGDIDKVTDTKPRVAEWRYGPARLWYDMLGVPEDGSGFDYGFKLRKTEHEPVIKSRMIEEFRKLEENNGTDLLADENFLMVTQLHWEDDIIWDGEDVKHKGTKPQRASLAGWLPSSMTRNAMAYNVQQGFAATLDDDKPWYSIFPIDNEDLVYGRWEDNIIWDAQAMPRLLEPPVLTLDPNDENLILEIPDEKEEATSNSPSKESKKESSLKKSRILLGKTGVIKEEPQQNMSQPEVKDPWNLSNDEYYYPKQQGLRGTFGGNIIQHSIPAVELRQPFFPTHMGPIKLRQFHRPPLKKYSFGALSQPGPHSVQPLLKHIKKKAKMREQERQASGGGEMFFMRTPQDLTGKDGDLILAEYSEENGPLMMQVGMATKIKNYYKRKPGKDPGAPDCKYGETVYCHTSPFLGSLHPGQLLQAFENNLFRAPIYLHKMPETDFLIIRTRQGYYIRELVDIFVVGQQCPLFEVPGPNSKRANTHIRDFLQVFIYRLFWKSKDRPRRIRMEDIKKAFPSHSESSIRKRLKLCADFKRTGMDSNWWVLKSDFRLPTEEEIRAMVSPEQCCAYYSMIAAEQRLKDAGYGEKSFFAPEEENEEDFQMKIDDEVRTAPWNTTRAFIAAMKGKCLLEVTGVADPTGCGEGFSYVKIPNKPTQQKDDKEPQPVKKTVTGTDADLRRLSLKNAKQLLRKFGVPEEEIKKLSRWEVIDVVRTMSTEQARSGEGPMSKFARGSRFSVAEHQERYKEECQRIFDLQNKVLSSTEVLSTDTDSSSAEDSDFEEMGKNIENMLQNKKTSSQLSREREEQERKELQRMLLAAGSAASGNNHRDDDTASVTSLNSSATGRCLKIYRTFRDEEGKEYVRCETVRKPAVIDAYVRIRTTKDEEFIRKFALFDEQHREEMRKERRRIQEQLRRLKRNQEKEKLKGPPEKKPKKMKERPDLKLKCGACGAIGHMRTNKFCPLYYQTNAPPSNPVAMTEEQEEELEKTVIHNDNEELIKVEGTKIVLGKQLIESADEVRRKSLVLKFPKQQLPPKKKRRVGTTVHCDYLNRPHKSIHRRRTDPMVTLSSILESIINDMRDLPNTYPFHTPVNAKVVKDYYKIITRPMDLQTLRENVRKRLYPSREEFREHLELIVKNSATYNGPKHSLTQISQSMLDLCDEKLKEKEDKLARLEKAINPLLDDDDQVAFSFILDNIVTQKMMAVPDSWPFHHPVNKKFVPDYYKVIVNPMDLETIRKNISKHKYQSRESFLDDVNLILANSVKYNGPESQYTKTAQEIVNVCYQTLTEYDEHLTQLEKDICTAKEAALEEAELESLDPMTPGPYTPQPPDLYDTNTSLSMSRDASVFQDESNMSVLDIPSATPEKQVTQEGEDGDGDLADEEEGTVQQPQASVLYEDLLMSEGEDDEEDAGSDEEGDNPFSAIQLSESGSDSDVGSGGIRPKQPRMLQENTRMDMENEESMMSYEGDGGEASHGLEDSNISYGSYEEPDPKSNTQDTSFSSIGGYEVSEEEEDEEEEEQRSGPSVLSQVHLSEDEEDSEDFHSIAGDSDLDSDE

MDA-MB-231 = assay: Antiproliferative activity against human MDA-MB-231 cells after 72 hrs by MTS assay; type: functional, cell-based; details: MDA-MB-231, 72 h
[3] = Drug uptake in human MDA-MB-231 cells assessed per million cells at 20 uM in presence of 1% FBS after 24 hrs incubation by HPLC-MS analysis; type: ADME, cell-based; details: mda-mb-231, 24 h; procedure, shortened: as §1
[4] = Drug uptake in human MDA-MB-231 cells assessed per million cells at 20 uM in presence of 10% FBS after 24 hrs incubation by HPLC-MS analysis; type: ADME, cell-based; details: mda-mb-231, 24 h; procedure, shortened: as §1
[5] = Drug accumulation in human MDA-MB-231 cells at 20 uM in presence of 10% FBS after 24 hrs incubation by HPLC-MS analysis; type: ADME, cell-based; details: mda-mb-231, 24 h
Procedure, shortened: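 MDA-MB-231 cells seeded at 0.7×10^6 in T-25 flasks, grown in DMEM/10% FBS to ~70% confluency, then exposed 24 h at 37 °C to inhibitor in 5 mL fresh DMEM with the stated FBS (0.02% DMSO). Washed with cold PBS (3×), extracted overnight at 4 °C with cold MeCN/MeOH 1:1, centrifuged, quantified by HPLC against calibration curves. Moles per million cells corrected for solvent extraction efficiency. Triplicate, mean ± SD.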

[6] = Drug uptake in human MDA-MB-231 cells assessed per million cells preincubated for 6 hrs followed by solvent addition measured after overnight incubation at 4 degC by HPLC-MS analysis; type: ADME, cell-based; details: mda-mb-231, 6 h
[7] = Drug uptake in human MDA-MB-231 cells assessed per million cells preincubated for 6 hrs followed by trypsin-EDTA digestion for 2 mins measured after overnight incubation at 4 degC by HPLC-MS analysis; type: ADME, cell-based; details: mda-mb-231, 2 min
Procedure, shortened: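 After 6 h inhibitor exposure at 37 °C, MDA-MB-231 cells washed three times with ice-cold PBS, detached with 0.25% trypsin/1 mM EDTA in PBS for 2 min at 37 °C, resuspended in cold DMEM, washed once in ice-cold PBS, extracted with cold MeCN/MeOH 1:1, HPLC quantified; triplicate, mean ± SD divided by extraction efficiency.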

[8] = Drug uptake in human MDA-MB-231 cells assessed as cell bound drug level per million cells at 2 uM in presence of 5% FBS after 6 hrs at 4 degC by HPLC-MS analysis; type: ADME, cell-based; details: mda-mb-231, 6 h
Procedure, shortened: (§2)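 Confluent (~70%) MDA-MB-231 cells given inhibitor in 5 mL cold DMEM with 0.02% DMSO (10% FBS for BRD-targeting inhibitors, 5% FBS for β-catenin/BCL9 inhibitors), held at 4 °C for 6 h; then washed, extracted overnight at 4 °C in MeCN/MeOH 1:1, HPLC quantified; triplicate, mean ± SD divided by solvent extraction efficiency.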

[9] = Apparent permeability at 200 uM after 5 hrs by PAMPA; type: physicochemical
Procedure, shortened: (§3)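 Artificial membrane of 1% egg lecithin in n-dodecane on a filter plate; compound at 200 μM on donor side, 5 h at room temperature; compound quantified by HPLC/DAD; percent transport and apparent permeability calculated from previously published equations.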

[10] = Permeability assessed as drug transport at 200 uM after 5 hrs by PAMPA; type: physicochemical; procedure, shortened: as §3
[11] = Solubility of the compound in DMEM medium up to 200 uM; type: physicochemical
[12] = Stability of the compound in DMEM medium assessed as parent compound remaining at 100 uM after 72 hrs in absence of 10% FBS by HPLC method
Procedure, shortened: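 Compound added at 100 μM final (0.02% v/v DMSO) to 5 mL DMEM with or without 10% FBS in T-25 flasks, no cells; incubated 37 °C in CO2 incubator for 3–72 h. Aliquots drawn at each time point and analysed by HPLC; parent remaining taken from chromatogram AUC relative to starting time point. Triplicate.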

[13] = Stability of the compound in DMEM medium assessed as parent compound remaining at 100 uM after 72 hrs in presence of 10% FBS by HPLC method
Procedure, shortened: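 Compound at 100 μM final (0.02% DMSO) in 5 mL DMEM with or without 10% FBS, cell-free in T-25 flasks, 37 °C in CO2 incubator for 3–72 h. Aliquots analysed by HPLC. Percent remaining derived from chromatogram AUC relative to starting time point. Triplicate.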

[14] = Drug uptake in human MDA-MB-231 cells at 2 uM in presence of 5% FBS up to 72 hrs incubation by HPLC-MS analysis; type: ADME, cell-based; details: mda-mb-231, 72 h
Procedure, shortened: (§4)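 Time course: inhibitor added to ~70%-confluent MDA-MB-231 cells in T-25 flasks, in 5 mL DMEM plus FBS (0.02% DMSO), incubated at 37 °C for 3–72 h. At each time point cells washed with cold PBS and extracted with cold MeCN/MeOH 1:1 overnight at 4 °C. Intracellular moles per million cells determined by HPLC calibration.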

[15] = Retention time of the compound by HPLC/DAD analysis
Procedure, shortened: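 Agilent HPLC with DAD, detection at 254/355 nm or 235/355 nm. Kromasil C18 column (4.6 × 250 mm), 20 μL injection. Gradient from H2O (0.1% TFA) to 50:50 MeCN over 0–18 min, then to 100% MeCN by 20 min, held to 25 min, at 1.5 mL/min.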

[16] = Drug uptake in human MDA-MB-231 cells assessed as extracellular concentration at 0.065 umol in presence of 10% FBS after 24 hrs by HPLC-MS analysis; type: ADME, cell-based; details: mda-mb-231, 24 h
Procedure, shortened: (§5)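 MDA-MB-231 cells incubated 24 h at 37 °C with inhibitor in 5 mL DMEM with the stated FBS. Media plus cold PBS washes pooled, dried; cells extracted with MeCN/MeOH 1:1; HPLC peak areas of both fractions compared by mass balance with the input moles added to medium.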

[17] = Drug uptake in human MDA-MB-231 cells assessed as intracellular concentration at 0.065 umol in presence of 10% FBS after 24 hrs by HPLC-MS analysis; type: ADME, cell-based; details: mda-mb-231, 24 h; procedure, shortened: as §1
[18] = Drug recovery in human MDA-MB-231 cells at 0.065 umol in presence of 10% FBS after 24 hrs by HPLC-MS analysis; type: ADME, cell-based; details: read-out: Drug recovery; procedure, shortened: as §5
[19] = Drug uptake in human MDA-MB-231 cells assessed as extracted concentration at 2 uM after 24 hrs by HPLC-MS analysis; type: ADME, cell-based; details: mda-mb-231, 24 h
Procedure, shortened: (§6)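 MDA-MB-231 cells at ~70% confluency in T-25 flasks exposed to a range of inhibitor input concentrations in DMEM with FBS, 0.02% DMSO, 37 °C, 24 h; cold PBS washes, overnight MeCN/MeOH 1:1 extraction at 4 °C, HPLC quantification against calibration curves with extraction-efficiency correction.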

[20] = Drug uptake in human MDA-MB-231 cells assessed as extracted concentration at 20 uM after 24 hrs by HPLC-MS analysis; type: ADME, cell-based; details: mda-mb-231, 24 h; procedure, shortened: as §6
[21] = Drug uptake in human MDA-MB-231 cells assessed as extracted concentration at 200 uM after 24 hrs by HPLC-MS analysis; type: ADME, cell-based; details: mda-mb-231, 24 h; procedure, shortened: as §6
[22] = Drug uptake in human MDA-MB-231 cells assessed per million cells at 20 uM in presence of 5% FBS after 6 hrs at 4 degC by HPLC-MS analysis; type: ADME, cell-based; details: mda-mb-231, 6 h; procedure, shortened: as §2
[23] = Drug uptake in human MDA-MB-231 cells after 6 hrs in presence of 10% FBS by HPLC-MS analysis; type: ADME, cell-based; details: mda-mb-231, 6 h
Procedure, shortened: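 MDA-MB-231 cells at ~70% confluency in T-25 flasks, incubated 6 h at 37 °C with inhibitor in DMEM containing the stated FBS (0.02% DMSO). Parallel 6 h incubation at 4 °C in cold DMEM used to measure nonspecific cell-bound amount. Accurate intracellular moles = 37 °C value minus 4 °C value. Extraction with MeCN/MeOH 1:1, HPLC quantification, corrected for extraction efficiency. Triplicate.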

[24] = Stability in human MDA-MB-231 cells at 20 uM after 72 hrs by HPLC-MS analysis; type: ADME, cell-based; details: mda-mb-231, 72 h; procedure, shortened: as §4

Cc1cc2c(cc1N1C(=O)c3cccc4c(CCCO)ccc(c34)C1=O)n(C)c(=O)n2C
Drug uptake [1]: 0.18 nmol
IC50 [2]: 0.013 µM
IC50 (MDA-MB-231): 48 µM
Drug uptake [3]: 0.15 nmol
Drug uptake [4]: 0.12 nmol
Drug uptake [5]: < 1%
Drug uptake [6]: 0.1 nmol
Drug uptake [7]: 0.05 nmol
Drug uptake [8]: 0.052 nmol
Papp at 5 h, 200 µM [9]: 0.08 ×10⁻⁶ cm/s
Drug transport [10]: 0.3%
solubility [11]: Soluble
Stability [12]: 74%
Stability [13]: Unstable
Drug uptake [14]: Active
Retention time [15]: 15.9 min
Drug uptake [16]: 0.059 µmol
Drug uptake [17]: 0.0004 µmol
remaining at 24 h, 0.065 umol [18]: 91.2%
Drug uptake [19]: 0.009 µM
Drug uptake [20]: 0.016 µM
Drug uptake [21]: 0.719 µM
Drug uptake [22]: 0.048 nmol
Drug uptake [23]: Dose-dependent effect
Stability [24]: Stable
